Test results taken from ChEMBL document CHEMBL3822424, “Design and synthesis of 1H-pyrazolo[3,4-c]pyridine derivatives as a novel structural class of potent GPR119 agonists” (Bioorg Med Chem Lett, 2016).
Values after ≈ are worked out from the molar mass of the structure shown.

Legend:
[1] = target: T1, Glucose-dependent insulinotropic receptor (Homo sapiens, UniProt Q8TDV5); test: Agonist activity at human GPR119 expressed in Flp-In-T-Rex-HEK293 cells after 30 mins by cAMP accumulation assay; assay type: functional, cell-based
T1 sequence (Q8TDV5 whole entry): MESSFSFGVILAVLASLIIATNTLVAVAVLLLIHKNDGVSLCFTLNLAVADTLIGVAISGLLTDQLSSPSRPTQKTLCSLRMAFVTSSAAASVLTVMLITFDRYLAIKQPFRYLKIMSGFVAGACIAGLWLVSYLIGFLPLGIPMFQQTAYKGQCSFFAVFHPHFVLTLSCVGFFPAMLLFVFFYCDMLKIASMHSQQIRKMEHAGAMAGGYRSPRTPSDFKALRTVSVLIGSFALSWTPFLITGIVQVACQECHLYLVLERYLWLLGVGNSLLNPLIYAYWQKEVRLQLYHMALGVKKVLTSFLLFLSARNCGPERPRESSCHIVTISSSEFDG
Procedure, shortened: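 Flp-In-T-Rex-HEK293 cells overexpressing human GPR119, induced with tetracycline for 24 h, plated at 5000 cells/well in D-MEM assay buffer with 1 mM IBMX and 0.01% BSA. Cells exposed to compound for 30 min at 37 °C. cAMP read by HTRF kit (HiRange). Response = stimulated minus basal cAMP. EC50 = concentration giving 50% of maximal response.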

[2] = Drug metabolism in human liver microsomes after 15 mins; assay type: ADME; conditions: read-out: Drug metabolism
Procedure, shortened: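 Compound incubated 15 min with human liver microsomes at 1 mg protein/mL; result expressed as percent metabolized.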

[3] = Thermodynamic solubility of the compound in phosphate buffer at pH 6.8; assay type: physicochemical; conditions: read-out: Therm_solubility
Procedure, shortened: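 Thermodynamic solubility measured in pH 6.8 phosphate buffer.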

[4] = Permeability of the compound at pH 6.2 by PAMPA; assay type: ADME; conditions: read-out: permeability
[5] = Half life in Sprague-Dawley rat at 3 mg/kg, iv; assay type: ADME, organism-based; conditions: in vivo
[6] = AUC (0 to infinity) in Sprague-Dawley rat at 10 mg/kg, po; assay type: ADME, organism-based; design: dose 10 mg/kg, time infinity, route oral; conditions: in vivo
[7] = Clearance in Sprague-Dawley rat at 3 mg/kg, iv; assay type: ADME, organism-based; conditions: in vivo
[8] = Volume of distribution at steady state in Sprague-Dawley rat at 3 mg/kg, iv; assay type: ADME, organism-based; conditions: in vivo, read-out: Vdss
[9] = Oral bioavailability in Sprague-Dawley rat at 10 mg/kg; assay type: ADME, organism-based; conditions: in vivo

Row | Structure (SMILES) | EC50 [1] [nM] | metabolised at 0.25 h [2] [%] | further results
1 | CC(C)(OC(=O)N1CCC(n2ncc3cc(-c4ccc(S(C)(=O)=O)cc4)ncc32)CC1)C(F)F | 23 | 3.9 | –
2 | CC(C)OC(=O)N1CCC(n2ncc3cc(-c4ccc(S(C)(=O)=O)cc4)ncc32)CC1 | 42 | 24.1 | solubility thermodynamic [3]: 0.67 µg/mL (≈ 1.51 µM)
3 | CC(C)OC(=O)N1CCC(n2ncc3cc(Oc4ccc(S(C)(=O)=O)cc4)ncc32)CC1 | 177 | – | –
4 | CC(C)OC(=O)N1CCC(n2ncc3cc(-c4ccc(C(N)=O)cc4F)ncc32)CC1 | 97 | – | –
5 | CC(C)(C)OC(=O)N1CCC(n2ncc3cc(-c4ccc(S(C)(=O)=O)cc4)ncc32)CC1 | 20 | – | –
6 | CC(C)COC(=O)N1CCC(n2ncc3cc(-c4ccc(S(C)(=O)=O)cc4)ncc32)CC1 | 11 | 79.8 | –
7 | Cc1ccc(N2CCC(n3ncc4cc(-c5ccc(S(C)(=O)=O)cc5)ncc43)CC2)nc1 | 30 | 44.1 | –
8 | CC(C)(C)OC(=O)N1CCC(n2nnc3cc(-c4ccc(S(C)(=O)=O)cc4)ccc32)CC1 | 63 | – | –
9 | CCc1cnc(N2CCC(n3ncc4cc(-c5cc(F)c(C(=O)NCCO)cc5F)ncc43)CC2)nc1 | 15 | 35.8 | solubility thermodynamic [3]: 0.69 µg/mL (≈ 1.36 µM)
10 | CC(C)OC(=O)N1CCC(n2ncc3cc(-c4cc(F)c(C(=O)N(C)C)cc4F)ncc32)CC1 | 46 | – | –
11 | CC(C)(OC(=O)N1CCC(n2ncc3cc(-c4ccc(S(C)(=O)=O)cc4F)ncc32)CC1)C(F)F | 10 | 2.1 | solubility thermodynamic [3]: < 0.06 µg/mL
12 | CC(C)OC(=O)N1CCC(n2ncc3cc(-c4cc(F)c(C(N)=O)cc4F)ncc32)CC1 | 52 | – | –
13 | CC(C)CCN1CCC(n2ncc3cc(-c4ccc(S(C)(=O)=O)cc4)ncc32)CC1 | 220 | – | –
14 | CC(C)OC(=O)N1CCC(n2ncc3cc(-c4ccc(S(C)(=O)=O)cc4F)ncc32)CC1 | 27 | – | –
15 | CC(C)OC(=O)N1CCC(n2ncc3cc(Oc4cccc(S(C)(=O)=O)c4)ncc32)CC1 | 266 | – | –
16 | CCc1cnc(N2CCC(n3ncc4cc(-c5ccc(S(C)(=O)=O)cc5F)ncc43)CC2)nc1 | 4 | 14.3 | Papp [4]: 112 ×10⁻⁶ cm/s; half-life [5]: 37 min; AUC(0-inf) [6]: 1930 ng·h/mL; clearance [7]: 12.7 mL/min/kg; Vd [8]: 0.537 L/kg; solubility thermodynamic [3]: 0.34 µg/mL (≈ 0.707 µM); bioavailability [9]: 12.6%
17 | CC(C)(C)OC(=O)N1CCC(n2ncc3cc(-c4ccc(S(C)(=O)=O)cc4)ccc32)CC1 | 31 | – | –
18 | CC(C)OC(=O)N1CCC(n2ncc3cc(-c4cc(F)c(C(=O)NCCO)cc4F)ncc32)CC1 | 92 | – | –
19 | CCNC(=O)c1cc(F)c(-c2cc3cnn(C4CCN(C(=O)OC(C)C)CC4)c3cn2)cc1F | 10 | – | –
20 | CCCNC(=O)c1cc(F)c(-c2cc3cnn(C4CCN(C(=O)OC(C)C)CC4)c3cn2)cc1F | 14 | – | –
21 | CC(C)OC(=O)N1CCC(n2ncc3cc(-c4ccc(S(C)(=O)=O)nc4)ncc32)CC1 | 197 | – | –
22 | CCc1cnc(N2CCC(n3ncc4cc(-c5ccc(S(C)(=O)=O)cc5)ncc43)CC2)nc1 | 13 | 20.3 | –
